OX1R antag-1: blocks the human orexin 1 receptor; O43613; inhibition, % at 5 µM; AID 434989; CHO/OX1R cells, Fluo-8 calcium fluorescence, orexin A; 330,000 tested, 0.43% active;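 active = inhibition above its plate's threshold, mean inhibition of all tested compounds on the plate plus 3 SD, cut at about 37% in these data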;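 also: 0% = orexin A challenge wells and 100% = SB-334867-A antagonist wells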
Target sequence (O43613 whole entry, looked up): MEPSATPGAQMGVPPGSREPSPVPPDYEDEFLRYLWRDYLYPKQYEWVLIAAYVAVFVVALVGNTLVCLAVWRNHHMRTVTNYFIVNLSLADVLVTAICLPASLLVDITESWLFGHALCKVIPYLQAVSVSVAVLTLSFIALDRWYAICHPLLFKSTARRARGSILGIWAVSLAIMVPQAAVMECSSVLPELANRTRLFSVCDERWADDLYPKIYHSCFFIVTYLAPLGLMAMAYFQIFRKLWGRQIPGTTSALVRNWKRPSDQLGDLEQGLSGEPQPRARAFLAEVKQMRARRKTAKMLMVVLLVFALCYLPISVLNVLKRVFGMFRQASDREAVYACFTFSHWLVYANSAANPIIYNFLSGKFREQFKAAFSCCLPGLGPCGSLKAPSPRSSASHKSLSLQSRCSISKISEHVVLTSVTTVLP
GalR3 antag: human GalR3 antagonism; AID 651719; inhibition, % at 3 µM; O60755; 360,000 tested, 0.44% active; HEK293 GalR3-CNG cAMP membrane potential fluorescence; galR3 body fused to GalR1 C-terminus;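 active = inhibition above the screen-wide average plus 3 SD, cut at about 13% in these data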;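 also: forskolin and galanin both at EC90 stimulate the cells; cAMP rise reported by CNG channel membrane potential dye signal; 0% = forskolin plus galanin with DMSO and 100% = forskolin alone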
CHO parental Ca: counter-screen: ATP calcium response change in parental CHO cells | parental CHO-K1, ATP-induced calcium, Fluo-8 fluorescence | inhibition, % at 5.6 µM | 330,000 tested, 0.63% active;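 active = inhibition above that plate's mean sample inhibition plus 3 SD, cut at about 26% in these data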;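 also: 0% = ATP-challenged DMSO wells and 100% = DMSO wells without ATP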
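material = parental CHO cells | also added = ATP as calcium-mobilizing challenge | dosing = single point at 5.6 µM | detection = intracellular calcium via Fluo-8 no-wash fluorescent dye | read-out = % inhibition | benchmarks = low control ATP plus DMSO, high control DMSO only | repeats = one well per compound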
TAAR1 antagonist: antagonists of human TAAR1; Q96RJ0; CHO RD-HGA16 TAAR1, Fluo-8 calcium fluorescence, antagonist; inhibition, % at 3 µM; 360,000 tested, 1.5% active; AID 624466;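 active = inhibition above a per-plate cutoff, the mean inhibition of test compounds on that plate plus 3 SD, cut at about 49% in these data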;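 also: 0% = DMSO plus EC80 beta-PEA response and 100% = DMSO alone without agonist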
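test system = CHO RD-HGA16 cells bearing hTAAR1 | replication = singlicate | controls = DMSO-only wells and EC80 β-PEA-stimulated wells | reagent = EC80 β-phenethylamine stimulus | read-out basis = percent inhibition of PEA-evoked calcium signal, max/basal emission ratio | schedule = seeding 17-24 h prior, 75-min 37 °C, 30-min RT dye loading | signal = kinetic Fluo-8 calcium fluorescence measurement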
OX1R antag-2: blocks the human orexin 1 receptor | 330,000 tested, 1.8% active | OX1R-expressing cells, FRET antagonist read-out | inhibition, % at 6.6 µM; in the data active = inhibition mostly above about 38%, no sharp cut-off; inactive = mostly below about 40%;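 also: 0% = agonist challenge alone and 100% = reference antagonist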
TAAR1 ag: agonists of human TAAR1; Q96RJ0; CHO RD-HGA16 TAAR1, Fluo-8 calcium fluorescence; vehicle wells 0%, saturating PEA agonist 100%; activation, % at 3 µM; 360,000 tested, 0.99% active;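 active = activation above the mean activation of all test compounds in the run plus 3 SD, cut at about 38% in these data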
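Test system: RD-HGA16 (CHO) cells co-expressing Gα16 and hTAAR1; dosing: one-point dosing at 3 µM (nominal); timing: 17-24 h seeding, 75 min 37 °C dye, 30 min RT; signal: kinetic Fluo-8 calcium fluorescence; read-out basis: % activation relative to PEA EC100 response; controls: DMSO and PEA EC100; replicates: n 1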
nonsel antag count: nonselective antagonism, TAAR1 counter-screen | shares compounds with TAAR1 antagonist | counterscreen cell line, calcium fluorescence, antagonist mode | inhibition, % at 3 µM | 2,400 tested, 77% active | AID 651780; in the data active = inhibition above about 22%;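 also: CHO-Ga16 host cells stimulated with ATP at an EC80 level; 0% = agonist EC80 plus vehicle and 100% = vehicle without agonist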
TAAR1 antag conf: confirmation of human TAAR1 antagonists; 2,400 tested, 40% active; shares compounds with TAAR1 antagonist; inhibition, % at 3 µM; TAAR1-expressing cells, fluorescence antagonist read-out; in the data active = inhibition above about 49%;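 also: CHO-Ga16 host cells challenged with agonist PEA near its EC80; 0% = agonist at EC80 plus vehicle and 100% = vehicle with no agonist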
Ga16 ag counter: nonselective Ga16 agonist in TAAR1 antagonist counter-screen | shares compounds with TAAR1 antagonist | Ga16-expressing cells, calcium fluorescence, agonist counterscreen | activation, % at 3 µM | 2,400 tested, 18% active; in the data active = activation above about 12%;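 also: 0% = vehicle wells and 100% = saturating stimulus response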
TAAR1 ag count: counter-screen for human TAAR1 antagonists: TAAR1 agonists; shares compounds with TAAR1 antagonist; hTAAR1 cell line, fluorescence activation, agonist mode; activation, % at 3 µM; 2,400 tested, 2% active; in the data active = activation above about 37%;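 also: CHO cells stably expressing TAAR1 with calcium dye readout; 0% = DMSO vehicle and 100% = full agonist response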
An asterisk follows results filed as active. This is a sample that favours compounds with a hit; in the whole collection about 4.3% have one here.

For O=C(c1ccco1)N1CCN(C(c2ccccc2Cl)c2nnnn2Cc2ccco2)CC1 (configuration not stated) the results were OX1R antag-1 -19, GalR3 antag 0, CHO parental Ca -7, TAAR1 antagonist 62*, OX1R antag-2 10, TAAR1 ag 18, nonsel antag count 35*, TAAR1 antag conf 55*, Ga16 ag counter 10 and TAAR1 ag count 9.
Screening c1ccc(-c2nnnn2-c2ccccc2)cc1 returned GalR3 antag -10, TAAR1 antagonist -6 and TAAR1 ag 1.
For O=c1ccn([C@@H]2O[C@H](CNCc3ccc(-c4cc(C(F)(F)F)ccc4Cl)o3)[C@@H](O)[C@H]2O)c(=O)[nH]1 the results were GalR3 antag 2, TAAR1 antagonist -15 and TAAR1 ag 2.
Screening COc1ccc([C@H]2CC(=O)C=C(c3ccccc3Oc3ccccc3)C2)cc1 returned OX1R antag-1 1, GalR3 antag -9, CHO parental Ca -32, TAAR1 antagonist 50*, OX1R antag-2 3, TAAR1 ag 8, nonsel antag count 11, TAAR1 antag conf 17, Ga16 ag counter 1 and TAAR1 ag count 2.
CCOC(=O)C1CCN(C(=O)CNC(=O)c2nn(-c3ccc(OC)c(Cl)c3)c(=O)c3ccccc23)CC1 was read as OX1R antag-1 -33, GalR3 antag -5, CHO parental Ca -7, TAAR1 antagonist 61*, OX1R antag-2 21, TAAR1 ag 13, nonsel antag count 28*, TAAR1 antag conf 42, Ga16 ag counter 7 and TAAR1 ag count 6.
Screening O=C(NCCCCc1ccccc1)c1cccc(NC(=O)C2CCCCC2)c1 returned GalR3 antag -7, TAAR1 antagonist 61*, TAAR1 ag 6, nonsel antag count 30*, TAAR1 antag conf 36, Ga16 ag counter 8 and TAAR1 ag count 5.
Screening CCCCN(C(=O)CC1CCCCC1)c1c(N)n(CCCC)c(=O)[nH]c1=O returned GalR3 antag -5, TAAR1 antagonist -14 and TAAR1 ag 0.
`O=C(CC(=O)c1ccccc1)Nc1cc([N+](=O)[O-])ccc1Cl` gave OX1R antag-1 -6, GalR3 antag -9, CHO parental Ca 0, TAAR1 antagonist 77*, OX1R antag-2 17, TAAR1 ag 20, nonsel antag count 35*, TAAR1 antag conf 55*, Ga16 ag counter 11 and TAAR1 ag count 11.
`COc1ccc(N(C)S(=O)(=O)c2cccc(C(=O)Nc3ccc(OC)nc3)c2)cc1` gave OX1R antag-1 4, GalR3 antag -2, CHO parental Ca 1, TAAR1 antagonist 62*, OX1R antag-2 17, TAAR1 ag 18, nonsel antag count 31*, TAAR1 antag conf 43, Ga16 ag counter 11 and TAAR1 ag count 6.
For O=C(NCCc1ccccc1)c1ccccc1Cl the results were OX1R antag-1 -23, GalR3 antag -2, CHO parental Ca -3, TAAR1 antagonist -23, OX1R antag-2 35 and TAAR1 ag 2.
